According to ChEMBL document CHEMBL3853321, “Optimization of Platelet-Derived Growth Factor Receptor (PDGFR) Inhibitors for Duration of Action, as an Inhaled Therapy for Lung Remodeling in Pulmonary Arterial Hypertension” (J Med Chem, 2016):
Converted amounts (≈) assume the structure as drawn. Each block holds one compound with its values, some of them ahead of it. The source made the active and inactive calls. No cut-off for these calls is given here.

Assays:
[1] = Transcellular permeability of the compound by PAMPA; assay type: ADME
[2] = tested on: Rattus norvegicus; test: In vivo receptor occupancy at PDGFR-beta kinase domain in rat lung at 0.4 mg/kg, it measured after 7 hrs by immunoprecipitation assay; assay type: functional
[3] = Drug uptake in rat lung at 0.4 mg/kg, it at 7 hrs; assay type: ADME, organism-based; settings: inhaled or intranasal, read-out: Drug uptake
Method in brief: (§1)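 Single intratracheal dose as a solution in 10% PEG200/[…] D5W vehicle; compound concentration measured in lung tissue at 7 h or 24 h after dosing.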

[4] = Solubility of the compound using 10%PEG200/[…]D5W by high-throughput assay; assay type: physicochemical
Method in brief: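 Solubility determined in the intratracheal dosing vehicle, 10% PEG200/[…] D5W.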

[5] = tested on: Rattus norvegicus; test: In vivo receptor occupancy at PDGFR-beta kinase domain in rat lung at 1 mg/kg, it measured after 7 hrs by immunoprecipitation assay; assay type: functional
[6] = Drug uptake in rat lung at 1 mg/kg, it at 7 hrs; assay type: ADME, organism-based; settings: inhaled or intranasal, read-out: Drug uptake; method in brief: as §1
[7] = Half life in rat; assay type: ADME; settings: in vivo
[8] = Drug uptake in blood of rat monocrotaline model of pulmonary arterial hypertension at 0.03 mg/kg, it; assay type: ADME, organism-based; settings: in vivo, inhaled_or_intranasal, read-out: Drug uptake
[9] = Drug uptake in blood of rat monocrotaline model of pulmonary arterial hypertension at 0.1 mg/kg, it; assay type: ADME, organism-based; settings: in vivo, inhaled_or_intranasal, read-out: Drug uptake
[10] = tested on: Rattus norvegicus; test: Anti-remodeling activity in rat monocrotaline model of pulmonary arterial hypertension assessed as reduction in MCT-induced muscularization of small blood vessels in lung at 0.03 mg/kg, it administered twice daily for 7 days by histological analysis relative to control; assay type: functional; design: scale not given: the % may be the effect or the level left
Method in brief: (§2)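 Rats given monocrotaline two weeks beforehand so pathology develops; compound then given intratracheally twice daily for seven days (therapeutic mode). Read-out: percentage of fully muscularized small pulmonary vessels; group values given as mean with SEM.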

[11] = target: Histamine H3 receptor (Homo sapiens, UniProt Q9Y5N1); test: Inhibition of H3 receptor (unknown origin)
[12] = target: T1, Muscarinic acetylcholine receptor M1 (Homo sapiens, UniProt P11229); test: Inhibition of M1 receptor (unknown origin)
T1 sequence (P11229 whole entry): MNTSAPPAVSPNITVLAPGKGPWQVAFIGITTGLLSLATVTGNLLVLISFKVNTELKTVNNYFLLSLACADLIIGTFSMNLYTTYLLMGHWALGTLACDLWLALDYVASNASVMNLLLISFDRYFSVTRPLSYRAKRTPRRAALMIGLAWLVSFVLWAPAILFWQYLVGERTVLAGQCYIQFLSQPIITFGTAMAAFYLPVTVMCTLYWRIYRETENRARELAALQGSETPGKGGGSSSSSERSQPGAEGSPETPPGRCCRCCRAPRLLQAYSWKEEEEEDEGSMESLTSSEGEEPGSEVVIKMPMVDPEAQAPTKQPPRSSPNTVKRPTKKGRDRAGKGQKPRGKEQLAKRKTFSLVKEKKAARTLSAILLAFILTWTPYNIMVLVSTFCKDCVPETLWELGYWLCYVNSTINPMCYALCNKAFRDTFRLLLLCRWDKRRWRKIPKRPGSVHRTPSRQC

[13] = Drug uptake in rat lung at 0.1 mg/kg, it at 7 hrs; assay type: ADME, organism-based; settings: inhaled or intranasal, read-out: Drug uptake; method in brief: as §1
[14] = Oral bioavailability in it dosed rat; assay type: ADME, organism-based; settings: in vivo
[15] = tested on: Rattus norvegicus; test: In vivo receptor occupancy at PDGFR-beta kinase domain in rat lung at 0.1 mg/kg, it measured after 24 hrs by immunoprecipitation assay; assay type: functional
[16] = Drug uptake in rat lung at 0.1 mg/kg, it at 24 hrs; assay type: ADME, organism-based; settings: inhaled or intranasal, read-out: Drug uptake; method in brief: as §1
[17] = Drug uptake in blood of rat monocrotaline model of pulmonary arterial hypertension at 0.01 mg/kg, it; assay type: ADME, organism-based; settings: in vivo, inhaled_or_intranasal, read-out: Drug uptake
[18] = tested on: Rattus norvegicus; test: In vivo receptor occupancy at PDGFR-beta kinase domain in rat lung at 0.1 mg/kg, it measured after 7 hrs by immunoprecipitation assay; assay type: functional
[19] = target: Voltage-gated inwardly rectifying potassium channel KCNH2 (Homo sapiens, UniProt Q12809); test: Inhibition of human ERG
[20] = tested on: Rattus norvegicus; test: Anti-remodeling activity in it dosed rat monocrotaline model of pulmonary arterial hypertension assessed as reduction in MCT-induced muscularization of small blood vessels in lung administered twice daily for 7 days by histological analysis; assay type: functional; settings: 168 h, read-out: MED; method in brief: as §2
[21] = Drug uptake in blood of rat monocrotaline model of pulmonary arterial hypertension at 100 mg/kg, po; assay type: ADME, organism-based; settings: in vivo, read-out: Drug uptake
[22] = tested on: Rattus norvegicus; test: Anti-remodeling activity in rat monocrotaline model of pulmonary arterial hypertension assessed as reduction in MCT-induced muscularization of small blood vessels in lung at 100 mg/kg, po administered once daily for 7 days by histological analysis
[23] = tested on: Rattus norvegicus; test: In vivo receptor occupancy at PDGFR-beta kinase domain in rat lung at 0.4 mg/kg, it measured after 24 hrs by immunoprecipitation assay; assay type: functional
[24] = Drug uptake in rat lung at 0.4 mg/kg, it at 24 hrs; assay type: ADME, organism-based; settings: inhaled or intranasal, read-out: Drug uptake; method in brief: as §1
[25] = target: Platelet-derived growth factor receptor alpha (Homo sapiens, UniProt P16234); test: Inhibition of PDGFRalpha kinase domain (unknown origin) assessed as reduction in probe peptide substrate phosphorylation by capillary electrophoresis
Platelet-derived growth factor receptor alpha, sequence (P16234 whole entry, the tested form may be a part): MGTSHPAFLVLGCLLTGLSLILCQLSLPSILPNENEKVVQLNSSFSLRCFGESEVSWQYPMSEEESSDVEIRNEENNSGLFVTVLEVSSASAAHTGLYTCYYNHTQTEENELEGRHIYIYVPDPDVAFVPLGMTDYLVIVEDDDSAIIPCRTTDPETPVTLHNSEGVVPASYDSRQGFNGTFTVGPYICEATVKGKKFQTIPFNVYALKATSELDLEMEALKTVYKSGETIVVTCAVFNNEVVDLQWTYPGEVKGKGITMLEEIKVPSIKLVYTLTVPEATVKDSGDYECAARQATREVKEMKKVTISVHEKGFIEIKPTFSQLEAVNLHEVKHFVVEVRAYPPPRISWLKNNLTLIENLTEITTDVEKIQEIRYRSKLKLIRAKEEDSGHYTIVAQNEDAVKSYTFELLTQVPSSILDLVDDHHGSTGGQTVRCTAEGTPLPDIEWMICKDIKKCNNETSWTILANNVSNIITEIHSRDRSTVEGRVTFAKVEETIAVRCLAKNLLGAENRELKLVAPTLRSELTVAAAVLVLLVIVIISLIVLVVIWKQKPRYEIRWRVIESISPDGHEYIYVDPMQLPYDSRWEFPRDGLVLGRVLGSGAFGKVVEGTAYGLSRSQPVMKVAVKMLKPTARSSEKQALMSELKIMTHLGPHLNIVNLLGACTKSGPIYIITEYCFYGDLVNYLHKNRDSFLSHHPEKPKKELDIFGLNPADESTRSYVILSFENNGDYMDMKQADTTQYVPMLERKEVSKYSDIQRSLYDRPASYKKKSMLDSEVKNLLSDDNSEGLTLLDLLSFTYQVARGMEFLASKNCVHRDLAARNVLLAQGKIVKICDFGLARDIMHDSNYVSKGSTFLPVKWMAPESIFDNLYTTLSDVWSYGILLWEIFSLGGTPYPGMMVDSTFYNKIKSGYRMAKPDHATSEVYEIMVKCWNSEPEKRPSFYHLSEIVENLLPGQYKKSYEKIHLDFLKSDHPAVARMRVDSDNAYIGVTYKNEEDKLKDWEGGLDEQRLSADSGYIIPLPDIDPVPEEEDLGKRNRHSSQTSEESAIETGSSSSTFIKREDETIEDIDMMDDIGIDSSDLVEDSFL

Histamine H3 receptor, sequence (Q9Y5N1 whole entry): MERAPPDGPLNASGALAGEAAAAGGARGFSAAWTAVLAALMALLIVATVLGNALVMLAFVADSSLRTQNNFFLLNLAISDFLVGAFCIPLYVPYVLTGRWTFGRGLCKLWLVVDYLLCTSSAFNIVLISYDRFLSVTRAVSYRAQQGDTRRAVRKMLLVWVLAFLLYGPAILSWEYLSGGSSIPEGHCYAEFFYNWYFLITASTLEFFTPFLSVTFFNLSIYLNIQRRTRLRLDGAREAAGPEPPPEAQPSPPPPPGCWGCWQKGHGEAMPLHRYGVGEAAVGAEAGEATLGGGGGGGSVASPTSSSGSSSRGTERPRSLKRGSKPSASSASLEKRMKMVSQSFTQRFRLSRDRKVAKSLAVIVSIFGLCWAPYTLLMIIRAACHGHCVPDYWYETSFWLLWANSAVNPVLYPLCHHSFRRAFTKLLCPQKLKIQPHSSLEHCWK
Voltage-gated inwardly rectifying potassium channel KCNH2, sequence (Q12809 whole entry): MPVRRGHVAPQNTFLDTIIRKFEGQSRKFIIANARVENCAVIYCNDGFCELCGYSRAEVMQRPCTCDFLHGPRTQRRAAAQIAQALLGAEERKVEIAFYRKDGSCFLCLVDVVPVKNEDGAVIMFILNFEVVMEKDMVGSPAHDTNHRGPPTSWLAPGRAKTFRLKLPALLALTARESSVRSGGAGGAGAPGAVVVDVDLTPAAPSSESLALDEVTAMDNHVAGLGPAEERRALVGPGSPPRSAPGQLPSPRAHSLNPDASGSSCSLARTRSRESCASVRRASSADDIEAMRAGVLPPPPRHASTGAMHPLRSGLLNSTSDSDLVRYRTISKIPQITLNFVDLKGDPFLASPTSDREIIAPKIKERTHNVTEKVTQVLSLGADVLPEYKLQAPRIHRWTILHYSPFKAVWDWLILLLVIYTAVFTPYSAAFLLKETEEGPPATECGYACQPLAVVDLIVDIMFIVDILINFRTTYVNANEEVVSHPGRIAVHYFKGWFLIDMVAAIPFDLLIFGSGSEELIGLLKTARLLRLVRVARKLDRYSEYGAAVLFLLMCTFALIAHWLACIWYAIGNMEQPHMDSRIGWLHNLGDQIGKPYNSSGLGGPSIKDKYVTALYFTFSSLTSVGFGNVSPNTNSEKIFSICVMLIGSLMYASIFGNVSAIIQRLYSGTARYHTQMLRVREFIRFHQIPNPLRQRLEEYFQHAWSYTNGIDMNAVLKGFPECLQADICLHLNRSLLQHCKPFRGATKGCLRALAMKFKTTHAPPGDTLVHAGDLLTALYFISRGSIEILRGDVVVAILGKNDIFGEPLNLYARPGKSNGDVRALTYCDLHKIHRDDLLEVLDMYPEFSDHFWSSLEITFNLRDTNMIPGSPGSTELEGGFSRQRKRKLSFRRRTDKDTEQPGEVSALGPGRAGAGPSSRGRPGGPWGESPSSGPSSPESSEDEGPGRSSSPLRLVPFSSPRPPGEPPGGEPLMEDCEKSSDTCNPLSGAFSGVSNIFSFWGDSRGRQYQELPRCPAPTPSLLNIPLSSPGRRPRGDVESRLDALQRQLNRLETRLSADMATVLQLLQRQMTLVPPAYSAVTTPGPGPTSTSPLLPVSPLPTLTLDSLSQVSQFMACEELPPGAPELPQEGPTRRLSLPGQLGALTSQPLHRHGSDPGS

solubility [4]: < 10 µg/mL
permeability [1]: 11%
concentration at 7 h [6]: 276000 nM
Structure (SMILES): Cn1nccc1-c1ccn2c(C(=O)Nc3cc(C(=O)NCc4ccc(F)c(F)c4)ccc3F)cnc2c1
Occ [5]: 27%

concentration at 7 h [3]: 687 nM
concentration at 7 h [13]: 687 nM
concentration at 24 h [24]: 60 nM
solubility [4]: 770 µg/mL (≈ 1360 µM)
permeability [1]: 4.8%
Structure (SMILES): CN1CCN(c2ccccc2CNC(=O)c2ccc(F)c(NC(=O)c3cnc4cc(-c5ccnn5C)ccn34)c2)CC1
Occ [2]: 70%
Occ [23]: 9%
Occ [18]: 54%

permeability [1]: 23%
Structure (SMILES): CCN(CCNC(=O)c1ccc(F)c(NC(=O)c2cnc3cc(-c4ccnn4C)ccn23)c1)C(C)(C)C

concentration at 7 h [13]: 302 nM
solubility [4]: 590 µg/mL (≈ 1140 µM)
concentration at 24 h [16]: 44 nM
permeability [1]: 5.4%
Structure (SMILES): C[C@@H]1CCC[C@H](C)N1CCNC(=O)c1ccc(F)c(NC(=O)c2cnc3cc(-c4ccnn4C)ccn23)c1
Occ [15]: 0%
Occ [18]: 75%

concentration at 7 h [13]: 1030 nM
solubility [4]: > 1000 µg/mL
concentration at 24 h [16]: 420 nM
permeability [1]: 0.7%
Structure (SMILES): Cn1cc(-c2ccn3c(C(=O)Nc4cc(C(=O)NCCN5CCCC5(C)C)ccc4F)cnc3c2)cn1
Occ [15]: 51%
Occ [18]: 82%

permeability [1]: 0%
Structure (SMILES): CN(CCNC(=O)c1ccc(F)c(NC(=O)c2cnc3cc(-c4ccnn4C)ccn23)c1)C(C)(C)C

permeability [1]: 0.6%
Structure (SMILES): Cn1nccc1-c1ccn2c(C(=O)Nc3cc(C(=O)NCCN4CCCC4(C)C)ccc3F)cnc2c1

permeability [1]: 81%
Structure (SMILES): Cn1nccc1-c1ccn2c(C(=O)Nc3cc(C(=O)NCC4CCC(C)(C)O4)ccc3F)cnc2c1 (centres undefined)

Continued, compound first:

Structure (SMILES): CN1CCN(c2ccccc2CNC(=O)c2ccc(F)c(NC(=O)c3cnc4cc(-c5cnn(C)c5)ccn34)c2)CC1
permeability [1]: 26.3%

Structure (SMILES): Cc1ncc(C(=O)NCc2ccccc2N2CCN(C)CC2)cc1NC(=O)c1cnn2cc(-c3ccnn3C)ccc12
Occ [2]: 83%
concentration at 7 h [3]: 3950 nM
solubility [4]: > 1000 µg/mL
permeability [1]: 17%

Structure (SMILES): CN1CCN(c2ccccc2CNC(=O)c2ccc(F)c(NC(=O)c3cnc4cc(-c5cccnc5)ccn34)c2)CC1
permeability [1]: 23%

Structure (SMILES): Cc1ncc(C(=O)NCCN2CCCC2(C)C)cc1NC(=O)c1cnn2cc(-c3cnn(C)c3)ccc12
half-life [7]: 14 h
concentration [8]: 750 nM
concentration [9]: 1900 nM
Activity [10]: 14.3%
IC50 [11]: 5 µM
IC50 [12]: 5 µM
concentration at 7 h [13]: 1300 nM
bioavailability [14]: 90%
solubility [4]: > 1000 µg/mL
Occ [15]: 81%
concentration at 24 h [16]: 680 nM
concentration [17]: 210 nM
Occ [18]: 88%
IC50 [19]: > 30 µM
minimal effective dose [20]: 0.03 mg/kg
permeability [1]: 4.7%

Structure (SMILES): Cc1ccc(NC(=O)c2ccc(CN3CCN(C)CC3)cc2)cc1Nc1nccc(-c2cccnc2)n1 [IMATINIB]
concentration [21]: 306000 nM
Activity [22]: Active

Structure (SMILES): CN1CCN(c2ccccc2CNC(=O)c2ccc(F)c(NC(=O)c3cnn4cc(-c5ccnn5C)ccc34)c2)CC1
Occ [2]: 29%
concentration at 7 h [3]: 221 nM
solubility [4]: > 1000 µg/mL
permeability [1]: 70%

Structure (SMILES): CN1CCN(c2ccccc2CNC(=O)c2ccc(F)c(NC(=O)c3cnc4cc(-c5cc[nH]n5)ccn34)c2)CC1
IC50 [25]: < 0.0001 µM
permeability [1]: 0%

Structure (SMILES): CN1CCN(c2ccccc2CNC(=O)c2ccc(F)c(NC(=O)c3cnc4ccccn34)c2)CC1
permeability [1]: 83.1%
